This is a sample that favours compounds with a hit; in the whole collection about 2.9% have one here.
DENV2 CPE: DENV2-induced cell death inhibition; actives 1.7% (n = 350,000); DENV2-infected cells, cytopathic effect rescue, plate reader; CPE inhibition, % at 9.99 µM; in the data active means CPE inhibition above about 20%, passing the limit was not always enough; inconclusive means no clear call, values can overlap the other calls; tested in BHK-21 cells
SIRT5 block: blocks human SIRT5 desuccinylation of peptide. Purified SirT5, succinyl-peptide AMC, trypsin-coupled fluorescence. inhibition, % at 15 µM. actives 1.1% (n = 330,000); in the data active means inhibition above about 15%; inconclusive means no clear call, values can overlap the other calls
E-selectin induc: induces E-selectin expression in human endothelial cells; P16581; HUVEC E-selectin immunofluorescence imaging; normalized: neutral wells 0, TNF-alpha wells 100; activation, % at 7.58 µM; actives 0.37% (n = 260,000); AID 686992;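 active means mean E-selectin-positive cell signal at least 10% of the positive control, reached in at least 60% of replicates, without over 20% cell loss; inconclusive means no rule given, readout overlaps actives, possibly toxicity-flagged; inactive means the rest, including those meeting only one limit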
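Test system: HUVEC; input: 3,000 HUVEC/well; measured by: immunofluorescence imaging; read-out: % PE-positive cells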
Hits are given with their value; – = inactive; ? = inconclusive; · = not tested or not shown.

SMILES	DENV2 CPE	SIRT5 block	E-selectin induc
CO[C@H]1CN(C)C(=O)c2ccc(NC(=O)Nc3cc(Cl)cc(Cl)c3)cc2OC[C@@H](C)NC[C@@H]1C	–	1.4	–
CC(=O)Nc1cccc(C(=O)N(Cc2ccccc2)Cc2ccccc2)c1	–	–	·
CCn1cc(C(=O)N[C@H](C(=O)NCCCOC)C(C)C)c(=O)c2cc3c(cc21)OCO3	–	–	–
CC(C)CC(=O)Nc1ccc(-c2nc3ccccc3c(=O)o2)cc1	·	·	–
CCOC(=O)C1(CCc2ccccc2)CCN(C2Cc3ccccc3C2)CC1	–	–	–
COC(=O)CSc1nc(NC(C)(C)C)nc(N(C)C)n1	–	·	–
COc1ccc(C2=CC(=O)C[C@H](c3ccc(OC)cc3)C2)cc1	–	·	–
Cn1c(SCC(=O)N2CCCCCC2)nc2c(c1=O)SCC2	–	–	–
O=C(C[C@@H]1CC[C@@H]2[C@H](COC[C@H](O)CN2Cc2cc(F)cc(F)c2)O1)NCc1cccc(F)c1	22	–	–
CCCC(=O)Nc1ccc2c(c1)C(=O)N(C)[C@@H]1CC[C@H](CC(=O)NCCCN(C)C)O[C@H]1CO2	–	–	–
O=C(CSc1nnc(-c2cccs2)o1)c1cccs1	–	–	·
CO[C@@H]1CN(C)C(=O)c2cc(NC(=O)c3ccc4c(c3)OCO4)ccc2OC[C@@H](C)N(CCC(F)(F)F)C[C@H]1C	22.8	·	–
Cc1ccc(CNC(=O)CCS(=O)(=O)c2ccc(Br)cc2)cc1	–	–	–
COc1cccc(NC(=O)c2cccc(C(=O)Nc3cccc(OC)c3)c2)c1	–	–	·
COc1ccc(CN2CC(=O)N3[C@H]4c5ccc(OC)cc5OC[C@@H]4[C@H](c4ccccc4)[C@]3(C)C2=O)cc1	–	–	–
COC(=O)c1ccc(S(=O)(=O)N(Cc2ccccc2)Cc2ccccc2)n1C	–	–	–
Cc1noc(C)c1NC(=O)Nc1ccc2c(c1)C(=O)N([C@@H](C)CO)C[C@@H](C)[C@H](CN(C)Cc1ccc(-c3ccccc3)cc1)O2	–	–	–
COc1cc(/C=C2\NC(=S)NC2=O)ccc1OCc1cccc(C(=O)O)c1	–	–	–
CC(C)CC#Cc1cnc2c(c1)C(=O)N([C@H](C)CO)C[C@H](C)[C@@H](CN(C)C(=O)CN1CCOCC1)O2	?	–	–
C[C@@H]1CCCCO[C@H](CN(C)S(=O)(=O)c2cccs2)[C@@H](C)CN([C@H](C)CO)C(=O)c2cc(NC(=O)Nc3ccc4c(c3)OCO4)ccc2O1	?	–	–
O=C(CCn1ccc2cc(S(=O)(=O)N3CCCC3)ccc21)NCc1ccccc1F	–	–	·
O=C(c1ccccc1)N1CC(=O)N2[C@H](CO)[C@@H](c3ccc(C4=CCCC4)cc3)[C@@H]2C1	–	–	–
CC(C)CC#Cc1ccc([C@@H]2[C@@H](CO)N3CCCCN(S(=O)(=O)Cc4ccccc4)C[C@@H]23)cc1	22	–	–
C[C@@H]1CCCCO[C@@H](CN(C)C(=O)Nc2ccc(C(F)(F)F)cc2)[C@@H](C)CN([C@H](C)CO)C(=O)c2cc(NS(=O)(=O)c3ccccc3)ccc2O1	21	–	–
CCc1ccccc1NC(=O)C1CCCN1C(=O)Nc1ccc(C)cc1 (stereo not drawn)	–	–	·
SMILES	DENV2 CPE	SIRT5 block	E-selectin induc
C[C@H](CO)N1C[C@H](C)[C@@H](CN(C)C(=O)Nc2ccc(C(F)(F)F)cc2)OCCCC[C@H](C)Oc2ccc(NS(=O)(=O)c3cccs3)cc2C1=O	94	–	–
CO[C@@H]1CN(C)C(=O)c2cc(NC(=O)c3ccc(Oc4ccccc4)cc3)ccc2OC[C@H](C)NC[C@@H]1C	22	–	–
C[C@@H]1CCCCO[C@@H](CN(C)C(=O)c2ccccc2)[C@H](C)CN([C@H](C)CO)C(=O)c2cc(NC(=O)C3CCCCC3)ccc2O1	–	–	–
C[C@@H]1CCCCO[C@@H](CN(C)Cc2ccc(Cl)c(Cl)c2)[C@@H](C)CN([C@H](C)CO)C(=O)c2cc(NC(=O)CCCCCC(=O)Nc3ccccc3N)ccc2O1	–	24	–
Cc1ccc(S(=O)(=O)N(C)C[C@H]2Oc3ccc(N(C)C)cc3C(=O)N([C@@H](C)CO)C[C@@H]2C)cc1	–	–	46.6
COc1ccc(S(=O)(=O)N[C@H]2CC[C@@H](CC(=O)NCc3ccccc3F)O[C@H]2CO)cc1	59	–	–
Cc1ccc(NC(=O)c2ccc(S(=O)(=O)N3CC(C)CC(C)C3)cc2)cc1S(=O)(=O)N1CCOCC1 (stereo not drawn)	45.6	–	·
COC(=O)CCC(C)N1CCC(Oc2ccc(C(=O)N3CCCC3)cc2)CC1 (stereo not drawn)	–	–	–
C[C@H](O)[C@@H]1CN2CCc3c([nH]c4ccc(-c5ccc6c(c5)OCO6)cc34)[C@@H]2C[C@@H]1N(C)C(=O)Nc1cc(Cl)cc(Cl)c1	–	–	–
